These results are taken from ChEMBL document CHEMBL4049418, “6-OH-Phenanthroquinolizidine Alkaloid and Its Derivatives Exert Potent Anticancer Activity by Delaying S Phase Progression” (J Med Chem, 2017).

Series [1] is described as follows: Cytotoxicity against Sprague-Dawley rat primary neuronal cells assessed as reduction in cell viability after 24 hrs by MTT assay. In kind it is cell-based.
In another series the test system is KB. The experiment in a line: Cell cycle arrest in human KB/VCR cells assessed as delay in progression of S-phase to G2-phase at 10 nM pre-treated with aphidicolin for 16 hrs followed by compound addition measured up to 12 hrs by propidium iodide staining-based flow cytometric method. The class given is functional. The essentials:
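Exponentially growing cells synchronized in early S phase with 0.2 μg/mL aphidicolin for 16 h. Cells released into fresh medium with or without compound for set times. Ethanol-fixed, stained with PI/RNase, and cell cycle distribution read by flow cytometry. Representative of three independent experiments.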

Series [2] deals with Bel-7402. Description: Antiproliferative activity against human Bel7402 cells assessed as reduction in cell viability at 0.012 to 1 uM up to 10 days by fluorescence-based cell imaging method. The class given is functional. In outline:
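Live-cell imaging (IncuCyte ZOOM) of BEL-7402 cells seeded at 1.5 × 10⁴ per well in 12-well plates. Cells treated in triplicate with a concentration gradient and imaged continuously for 10 days to build growth curves.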

The test system of series [3] is Bel-7402. Description: Induction of apoptosis in human Bel7402 cells assessed as viable cells at 10 uM after 72 hrs by Annexin V/propidium iodide staining based flow cytometric analysis (reference value: 92.4%). The class given is functional. Particulars: Bel-7402, 72 h, read-out: Activity.
Series [4] relates to Bel-7402. Description: Induction of apoptosis in human Bel7402 cells assessed as early apoptotic cells at 10 uM after 72 hrs by Annexin V/propidium iodide staining based flow cytometric analysis (reference value: 3.66%). In kind it is functional. The essentials:
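BEL-7402 cells (3 × 10⁵ per well, 6-well plates) exposed for 72 h. Harvested, PBS-washed, resuspended in cold binding buffer with annexin V–FITC and PI, and stained 15 min in the dark at room temperature. Early apoptotic, late apoptotic and necrotic fractions quantified by flow cytometry.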
(In general: Flow cytometry measures light scatter and fluorescence of single cells or particles in a stream.)

Active and inactive are the calls of the source. The rule behind the calls is not given here.

Turning to `COc1cc2c3c(c4ccc(O)cc4c2cc1OC)CN1CCCC[C@@H]1C3`, the “inhibition (INH)” value in series [1] was “Dose-dependent effect”. The result in the series on KB was Active.
In the case of `COc1cc2c3c(c4cc(OC)c(OC)cc4c2cc1OC)[C@H](O)[C@@H]1CCCN1C3`, the inhibition entry in the series on Bel-7402 [2] was “Active”. Further, the viability at 10 µM in the series with Bel-7402 [3] came to 85.1%. The Activity with Bel-7402 [4] was found to be 2.06%.
